Test results taken from ChEMBL document CHEMBL1133603, “Synthesis and antimalarial activity of artemisinin derivatives containing an amino group” (2000).
“And” between values parts separate entries of the source, which are not always exact repeats. Equal entries are not always repeated.

Assays:
[1] = system: Monkey; assay: Mean time for 50% reduction in parasitaemia at a dose of 3.16 mg/kg/day after oral administration on Plasmodium knowlesi in rhesus monkeys (7-day treatment); assay type: functional, Cercopithecidae
How it was run: (§1)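 Rhesus monkeys inoculated intravenously on D0 with 2 × 107 P. knowlesi. Compounds given orally once daily D0–D6 (7-day treatment) at 3.16 or 10.0 mg/kg/day, as stated per line. Parasitaemia followed to assess clearance rapidity; cure or recrudescence also recorded.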

[2] = system: Monkey; assay: Mean time for 90% reduction in parasitaemia at a dose of 3.16 mg/kg/day after oral administration on Plasmodium knowlesi in rhesus monkeys (7-day treatment); assay type: functional, Cercopithecidae; how it was run: as §1
[3] = system: Monkey; assay: Time of clearance after oral administration on Plasmodium knowlesi in rhesus monkeys (7-day treatment); assay type: functional, Cercopithecidae; how it was run: as §1
[4] = system: Plasmodium berghei; assay: Antimalarial activity against Plasmodium berghei […] after subcutaneous dose; assay type: functional
How it was run: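 Mice inoculated intraperitoneally on day 0 with 1.5 × 107 P. berghei K173 parasitized cells. Test agents dissolved or ground in water or peanut oil, given once daily D0–D3 at 0.625, 1.25, 2.5, 5 and 10 mg/kg, orally or subcutaneously. Blood smears taken D4, stained and examined by microscopy.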

[5] = system: Plasmodium berghei; assay: Antimalarial activity against Plasmodium berghei K173 after peroral dose
[6] = system: Plasmodium berghei; assay: as above; remark: listed apart in the source
[7] = system: Monkey; assay: Percent parasitaemia before treatment at a dose of 10 mg/kg/day after oral administration on Plasmodium knowlesi in rhesus monkeys (7-day treatment); assay type: functional, Cercopithecidae; how it was run: as §1
[8] = system: Monkey; assay: Percent parasitaemia before treatment at a dose of 3.16 mg/kg/day after oral administration on Plasmodium knowlesi in rhesus monkeys (7-day treatment); assay type: functional, Cercopithecidae; how it was run: as §1
[9] = system: Monkey; assay: Mean time for 50% reduction in parasitaemia at a dose of 10 mg/kg/day after oral administration on Plasmodium knowlesi in rhesus monkeys (7-day treatment); assay type: functional, Cercopithecidae; how it was run: as §1
[10] = system: Monkey; assay: Mean time for 90% reduction in parasitaemia at a dose of 10 mg/kg/day after oral administration on Plasmodium knowlesi in rhesus monkeys (7-day treatment); assay type: functional, Cercopithecidae; how it was run: as §1
[11] = system: Monkey; assay: Percent parasitaemia before treatment at a dose of 10 mg/kg/day after oral administration on Plasmodium knowlesi in rhesus monkeyss (7-day treatment); assay type: functional, Cercopithecidae; how it was run: as §1

SMILES: C[C@@H]1CCC2[C@@H](C)[C@@H](OCCCN3CCOCC3)O[C@@H]3O[C@@]4(C)CCC1[C@@]23OO4.O=C(O)/C=C\C(=O)O (stereo partly specified)
- Reduction [1]: 5.19 h
- Reduction [2]: 11.8 h
- Parasite_Clearance_time [3]: 40 h
- SD50 [4]: 5.57 mg/kg/day
- SD90 [4]: 302.49 mg/kg/day
- SD50 [5]: 1.82 mg/kg/day
- SD90 [6]: 5.28 mg/kg/day

SMILES: C[C@@H]1CCC2[C@@H](C)[C@@H](OCCN3CCOCC3)O[C@@H]3O[C@@]4(C)CCC1[C@@]23OO4.O=C(O)C(=O)O (stereo partly specified)
- SD50 [5]: 1.61 mg/kg/day
- SD90 [6]: 5.26 mg/kg/day

SMILES: C[C@@H]1CCC2[C@@H](C)[C@@H](OCCN3CCOCC3)O[C@@H]3O[C@@]4(C)CCC1[C@@]23OO4.O=C(O)/C=C\C(=O)O (stereo partly specified)
- SD50 [5]: 1.82 mg/kg/day
- SD90 [6]: 7.29 mg/kg/day

SMILES: C[C@H]1C(OC(=O)CCC(=O)O)O[C@@H]2O[C@@]3(C)CCC4[C@H](C)CCC1[C@]42OO3 (stereo partly specified)
- Parasitemia [7]: 35%
- Parasitemia [8]: 42.7%
- Reduction [9]: 8.21 h
- Reduction [1]: 7.84 h
- Reduction [10]: 13.74 h
- Reduction [2]: 13.3 h
- Parasite_Clearance_time [3]: 50 h and 54 h
- SD50 [5]: 6.33 mg/kg/day
- SD90 [6]: 23.39 mg/kg/day

SMILES: C[C@@H]1CCC2[C@@H](C)[C@@H](OCCN(C)C)O[C@@H]3O[C@@]4(C)CCC1[C@@]23OO4.O=C(O)C(=O)O (stereo partly specified)
- Parasitemia [7]: 42.5%
- Parasitemia [8]: 51.5%
- Reduction [9]: 6.25 h
- Reduction [1]: 5.29 h
- Reduction [10]: 13.98 h
- Reduction [2]: 12.09 h
- Parasite_Clearance_time [3]: 44 h
- SD50 [4]: 24.57 mg/kg/day
- SD90 [4]: 255.83 mg/kg/day
- SD50 [5]: 1.61 mg/kg/day
- SD90 [6]: 4.71 mg/kg/day

SMILES: C[C@@H]1CCC2[C@@H](C)[C@@H](OCCCN3CCOCC3)O[C@@H]3O[C@@]4(C)CCC1[C@@]23OO4.O=C(O)/C=C/C(=O)O (stereo partly specified)
- SD50 [5]: 1.33 mg/kg/day
- SD90 [6]: 11.19 mg/kg/day

SMILES: CCN(CC)CCO[C@H]1O[C@@H]2O[C@@]3(C)CCC4[C@H](C)CCC([C@H]1C)[C@]42OO3.O=C(O)C(=O)O (stereo partly specified)
- Reduction [1]: 4.5 h
- Reduction [2]: 11.38 h
- Parasite_Clearance_time [3]: 52 h
- SD50 [4]: 24.57 mg/kg/day
- SD90 [4]: 255.83 mg/kg/day

SMILES: C[C@@H]1CCC2[C@@H](C)[C@@H](OCCNCCO)O[C@@H]3O[C@@]4(C)CCC1[C@@]23OO4.O=C(O)/C=C\C(=O)O (stereo partly specified)
- Parasitemia [11]: 74%
- Reduction [1]: 4.5 h
- Reduction [2]: 11.38 h
- Parasite_Clearance_time [3]: 52 h
- SD50 [4]: 27.66 mg/kg/day
- SD90 [4]: 165.96 mg/kg/day
- SD50 [5]: 1.74 mg/kg/day
- SD90 [6]: 5.08 mg/kg/day
